The values that follow come from ChEMBL document CHEMBL2434951, “Synthesis and antimicrobial activity of polyhalobenzonitrile quinazolin-4(3H)-one derivatives” (2013).

Assay type in all cases: functional
Test [1] relates to Pseudomonas aeruginosa. Kind of test: Antibacterial activity against Pseudomonas aeruginosa ATCC 15442 assessed as growth inhibition after 24 hrs by liquid dilution method. In short, it runs like this: (§1)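 Liquid (tube) dilution. Compounds and positive controls in DMSO at 11 concentrations from 0.98 upward. Each tube held 1 mL compound solution plus bacterial or fungal inoculum and sterile water. Incubated 24 h, then checked for turbidity; MIC is the lowest concentration without growth. Chlorothalonil, norfloxacin and fluconazole as standards.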

Test [2] relates to Bacillus cereus. Kind of test: Antibacterial activity against Bacillus cereus ATCC 14579 assessed as growth inhibition after 24 hrs by liquid dilution method. A digest of the protocol:
as §1

For test [3], the system named is Staphylococcus aureus. Kind of test: Antibacterial activity against Staphylococcus aureus ATCC 6538 assessed as growth inhibition at 1000 ug/mL after 24 hrs by disk diffusion assay. The settings on record: ATCC 6538, 24 h, read-out: DIZ. In short, it runs like this: (§2)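 Disk diffusion on nutrient agar, inoculum spread evenly. Disks of 6 mm Whatman No. 1 paper, dry-heat sterilized at 121 °C for 1 h, soaked in test compound at 1000 (micro)g/mL. Norfloxacin and chlorothalonil disks as positive controls, DMSO disks as negative control. Plates incubated 24 h at 37 °C. Inhibition zone diameter measured in mm.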

Test [4] concerns Staphylococcus aureus. Put plainly: Antibacterial activity against Staphylococcus aureus ATCC 6538 assessed as growth inhibition after 24 hrs by liquid dilution method. A digest of the protocol:
as §1

Test [5] deals with Pseudomonas aeruginosa. Kind of test: Antibacterial activity against Pseudomonas aeruginosa ATCC 15442 assessed as growth inhibition at 1000 ug/mL after 24 hrs by disk diffusion assay. The settings on record: ATCC 15442, 24 h, read-out: DIZ. In short, it runs like this:
as §2

The test system of test [6] is Escherichia coli. Put plainly: Antibacterial activity against Escherichia coli ATCC 8099 assessed as growth inhibition at 1000 ug/mL after 24 hrs by disk diffusion assay. The settings on record: ATCC 8099, 24 h, read-out: DIZ. A digest of the protocol: as §2
In another test the test system is Candida albicans. Kind of test: Antifungal activity against Candida albicans ATCC 10231 assessed as growth inhibition at 1000 ug/mL after 24 hrs by disk diffusion assay. The settings on record: for zone of inhibition at 1000 µg/mL: ATCC 10231, 24 h, read-out: DIZ. A digest of the protocol: as §2
Test [7] concerns Escherichia coli. Put plainly: Antibacterial activity against Escherichia coli ATCC 8099 assessed as growth inhibition after 24 hrs by liquid dilution method. In short, it runs like this:
as §1

The test system of test [8] is Bacillus cereus. Kind of test: Antibacterial activity against Bacillus cereus ATCC 14579 assessed as growth inhibition at 1000 ug/mL after 24 hrs by disk diffusion assay. The settings on record: ATCC 14579, 24 h, read-out: DIZ. In short, it runs like this: as §2
The subject of test [9] is Bacillus cereus. Kind of test: Bactericidal activity against Bacillus cereus ATCC 14579 after 18 to 24 hrs. The settings on record: read-out: MBC99.9. In short, it runs like this:
(§3)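 After the liquid dilution MIC tubes, 0.1 mL from each tube spread on agar plates. Colonies counted after 18–24 h incubation at 35 °C. MBC taken as the lowest drug concentration killing 99.9% of the inoculum.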

Test [10] relates to Staphylococcus aureus. Kind of test: Bactericidal activity against Staphylococcus aureus ATCC 6538 after 18 to 24 hrs. The settings on record: read-out: MBC99.9. A digest of the protocol:
as §3

Converted amounts (≈) assume the structure as drawn. The source made the active and inactive calls. No cut-off for these calls is given here.

Consider `Cc1cccc(Nc2ccc(Nc3c(Cl)c(Cl)c(C#N)c(Cl)c3C#N)c3nc[nH]c(=O)c23)c1`, for which the MIC result in the test on Pseudomonas aeruginosa [1] is “inactive”. Also, the MIC in the test on Bacillus cereus [2] (ATCC 14579, 24 h) is 1 µg/mL (≈ 2.02 µM); with Staphylococcus aureus [4] (ATCC 6538, 24 h), 5.2 µg/mL (≈ 10.5 µM); in the test with Escherichia coli [7] (ATCC 8099, 24 h), 104 µg/mL (≈ 210 µM). For the same molecule, the zone of inhibition at 1000 µg/mL in the test on Staphylococcus aureus [3] stood at 9.7 mm; in the test on Pseudomonas aeruginosa [5], 10 mm; in the test with Escherichia coli [6] it was 10.3 mm; in the test on Candida albicans, 10 mm; with Bacillus cereus [8], 11 mm.

Consider `CCn1cc(C(=O)O)c(=O)c2cc(F)c(N3CCNCC3)cc21` [NORFLOXACIN], for which the MIC in the test with Pseudomonas aeruginosa [1] (ATCC 15442, 24 h) was found to be 0.7 µg/mL (≈ 2.19 µM); in the test with Bacillus cereus [2] (ATCC 14579, 24 h), 0.6 µg/mL (≈ 1.88 µM); in the test with Staphylococcus aureus [4] (ATCC 6538, 24 h), 1.2 µg/mL (≈ 3.76 µM); in the test with Escherichia coli [7] (ATCC 8099, 24 h), 0.5 µg/mL (≈ 1.57 µM). Besides, the zone of inhibition at 1000 µg/mL turned out to be 17 mm in the test with Staphylococcus aureus [3]; 16.8 mm in the test with Pseudomonas aeruginosa [5]; 20 mm with Escherichia coli [6]; 21.8 mm in the test on Candida albicans; 18.6 mm in the test with Bacillus cereus [8]. For the same molecule, the MBC in the test with Bacillus cereus [9] came out at 6.5 µg/mL (≈ 20.4 µM); with Staphylococcus aureus [10], 5.2 µg/mL (≈ 16.3 µM).

Consider `N#Cc1c(Cl)c(Cl)c(Nc2ccccc2Nc2ccc([N+](=O)[O-])c3nc[nH]c(=O)c23)c(C#N)c1Cl`, for which the MIC in the test on Pseudomonas aeruginosa [1] (ATCC 15442, 24 h) stood at 125 µg/mL (≈ 237 µM); with Bacillus cereus [2] (ATCC 14579, 24 h) it was 41.7 µg/mL (≈ 79.2 µM); in the test with Staphylococcus aureus [4] (ATCC 6538, 24 h), 250 µg/mL (≈ 475 µM); in the test with Escherichia coli [7] (ATCC 8099, 24 h), 167 µg/mL (≈ 316 µM). Further, the zone of inhibition at 1000 µg/mL was 7.3 mm in the test with Staphylococcus aureus [3], 6.7 mm in the test with Pseudomonas aeruginosa [5], 7 mm in the test on Escherichia coli [6] and 11.2 mm with Bacillus cereus [8]. The “diameter of the inhibition zone (DIZ)” value with Candida albicans was “inactive”.

Take `Cc1ccc(N)c(Nc2ccc([N+](=O)[O-])c3nc[nH]c(=O)c23)c1`: the MIC in the test with Pseudomonas aeruginosa [1] (ATCC 15442, 24 h) was 20.8 µg/mL (≈ 66.8 µM); in the test with Bacillus cereus [2] (ATCC 14579, 24 h), 20.8 µg/mL (≈ 66.8 µM); in the test on Staphylococcus aureus [4] (ATCC 6538, 24 h), 10.4 µg/mL (≈ 33.4 µM); in the test on Escherichia coli [7] (ATCC 8099, 24 h), 20.8 µg/mL (≈ 66.8 µM). The zone of inhibition at 1000 µg/mL in the test with Staphylococcus aureus [3] was 5.3 mm; in the test with Pseudomonas aeruginosa [5], 16.8 mm; with Escherichia coli [6], 14.7 mm; in the test with Candida albicans it was 13.5 mm; in the test with Bacillus cereus [8], 15 mm.

With `Cc1ccc(Nc2ccc(Nc3c(Cl)c(Cl)c(C#N)c(Cl)c3C#N)c3nc[nH]c(=O)c23)cc1`, the MIC in the test on Pseudomonas aeruginosa [1] (ATCC 15442, 24 h) came to 52.1 µg/mL (≈ 105 µM); in the test on Bacillus cereus [2] (ATCC 14579, 24 h), 0.7 µg/mL (≈ 1.41 µM); in the test on Staphylococcus aureus [4] (ATCC 6538, 24 h) it was 10.4 µg/mL (≈ 21 µM); in the test with Escherichia coli [7] (ATCC 8099, 24 h) it was 104 µg/mL (≈ 210 µM). The zone of inhibition at 1000 µg/mL with Staphylococcus aureus [3] worked out at 9.3 mm; in the test on Pseudomonas aeruginosa [5], 12 mm; with Escherichia coli [6] it was 10.5 mm; with Candida albicans, 9.5 mm; in the test with Bacillus cereus [8], 11 mm.

`Cc1cccc(Nc2ccc(Nc3c(Cl)c(F)c(C#N)c(F)c3C#N)c3nc[nH]c(=O)c23)c1`: the MIC in the test on Pseudomonas aeruginosa [1] (ATCC 15442, 24 h) was found to be 417 µg/mL (≈ 900 µM); in the test on Bacillus cereus [2] (ATCC 14579, 24 h), 292 µg/mL (≈ 630 µM); in the test on Staphylococcus aureus [4] (ATCC 6538, 24 h), 500 µg/mL (≈ 1080 µM); with Escherichia coli [7] (ATCC 8099, 24 h) it was 500 µg/mL (≈ 1080 µM). For the same molecule, the zone of inhibition at 1000 µg/mL was 9.8 mm in the test on Staphylococcus aureus [3]; 10 mm in the test with Pseudomonas aeruginosa [5]; 9.3 mm in the test on Escherichia coli [6]; 9.5 mm in the test on Candida albicans; 10 mm in the test with Bacillus cereus [8].

With `N#Cc1c(Cl)c(Cl)c(Nc2ccc(Nc3ccccc3)c3c(=O)[nH]cnc23)c(C#N)c1Cl`, the MIC in the test on Pseudomonas aeruginosa [1] (ATCC 15442, 24 h) is 83.4 µg/mL (≈ 173 µM); in the test on Bacillus cereus [2] (ATCC 14579, 24 h), 0.5 µg/mL (≈ 1.04 µM); in the test on Staphylococcus aureus [4] (ATCC 6538, 24 h), 125 µg/mL (≈ 259 µM); in the test on Escherichia coli [7] (ATCC 8099, 24 h), 250 µg/mL (≈ 519 µM). Besides, the zone of inhibition at 1000 µg/mL in the test on Staphylococcus aureus [3] worked out at 10 mm; in the test on Pseudomonas aeruginosa [5], 11.3 mm; in the test with Escherichia coli [6], 11 mm; with Candida albicans, 10.3 mm; in the test on Bacillus cereus [8], 11.7 mm.

As for `Nc1ccc(Nc2cccc(Cl)c2)c2c(=O)[nH]cnc12`, the MIC result in the test on Pseudomonas aeruginosa [1], in the test with Bacillus cereus [2], with Staphylococcus aureus [4] and with Escherichia coli [7] was “inactive” in each case. The zone of inhibition at 1000 µg/mL in the test on Staphylococcus aureus [3] turned out to be 6.5 mm; in the test with Pseudomonas aeruginosa [5], 6.5 mm; in the test with Escherichia coli [6], 6 mm; in the test on Bacillus cereus [8] it was 6 mm. Further, the “diameter of the inhibition zone (DIZ)” value in the test with Candida albicans is “inactive”.
